Reference: ChEMBL document CHEMBL3994637, “Broad spectrum anti-infective properties of benzisothiazolones and the parallels in their anti-bacterial and anti-fungal effects” (Bioorg Med Chem Lett, 2017)
≈ marks a conversion by molar mass, not a printed value.

What was measured:
[1] = system: Trichophyton mentagrophytes; experiment: Anti-fungal activity against Trichophyton mentagrophytes after 48 hrs by broth microdilution method; type: functional
[2] = system: Klebsiella pneumoniae; experiment: Antibacterial activity against Klebsiella pneumoniae ATCC 27736 by broth microdilution method; type: functional
How it was run: (§1)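 Bacteria were tested by the NCCLS method in Mueller Hinton broth, with gentamicin and norfloxacin as reference drugs.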

[3] = system: Plasmodium falciparum; experiment: Antimalarial activity against chloroquine-sensitive Plasmodium falciparum 3D7 after 72 hrs by SYBR Green-1 staining based fluorescence assay; type: functional; conditions: 3D7, 72 h
[4] = system: Candida albicans; experiment: Anti-fungal activity against Candida albicans after 48 hrs by broth microdilution method; type: functional
[5] = Cytotoxicity against monkey Vero C1008 cells after 72 hrs by MTT assay; type: cell-based; conditions: chlorocebus sabaeus
[6] = system: Staphylococcus aureus; experiment: Antibacterial activity against gentamicin-resistant Staphylococcus aureus ATCC 33592 by broth microdilution method; type: functional
[7] = system: Pseudomonas aeruginosa; experiment: Antibacterial activity against Pseudomonas aeruginosa ATCC BAA-427 by broth microdilution method; type: functional; how it was run: as §1
[8] = system: Sporothrix schenckii; experiment: Anti-fungal activity against Sporothrix schenckii after 48 hrs by broth microdilution method; type: functional
[9] = system: Cryptococcus neoformans; experiment: Anti-fungal activity against Cryptococcus neoformans after 48 hrs by broth microdilution method; type: functional
[10] = system: Staphylococcus aureus; experiment: Antibacterial activity against Staphylococcus aureus ATCC 29213 by broth microdilution method; type: functional
[11] = system: Escherichia coli; experiment: Antibacterial activity against Escherichia coli ATCC 9637 by broth microdilution method; type: functional; conditions: W; how it was run: as §1
[12] = system: Candida parapsilosis; experiment: Anti-fungal activity against Candida parapsilosis ATCC 22019 after 48 hrs by broth microdilution method; type: functional; conditions: Lodderomyces parapsilosis, ATCC 22019, 48 h
[13] = system: Staphylococcus aureus; experiment: Antibacterial activity against Staphylococcus aureus ATCC 25923 by broth microdilution method; type: functional
[14] = system: Aspergillus fumigatus; experiment: Anti-fungal activity against Aspergillus fumigatus after 48 hrs by broth microdilution method; type: functional
[15] = Selectivity index, ratio of CC50 for monkey Vero C1008 cells to IC50 for chloroquine-sensitive Plasmodium falciparum 3D7; type: toxicity; conditions: read-out: Ratio CC50/IC50
[16] = system: Staphylococcus aureus; experiment: Antibacterial activity against methicillin-resistant Staphylococcus aureus ATCC 700699 by broth microdilution method; type: functional; conditions: Mu50

Compound	MIC [1]	MIC [2]	IC50 [3]	MIC [4]	CC50 at 72 h [5]	MIC [6]	MIC [7]	MIC [8]	MIC [9]	MIC [10]	MIC [11]	MIC [12]	MIC [13]	MIC [14]	selectivity ratio [15]	MIC [16]	IC50 [1]	IC50 [2]	IC50 [4]	IC50 [7]	also measured
O=c1c2ccccc2sn1-c1ccc(Cl)cc1	12.5 µg/mL (≈ 47.8 µM)	> 50 µg/mL	920 nM	12.5 µg/mL (≈ 47.8 µM)	71700 nM	6.26 µg/mL (≈ 23.9 µM)	> 50 µg/mL	12.5 µg/mL (≈ 47.8 µM)	12.5 µg/mL (≈ 47.8 µM)	6.25 µg/mL (≈ 23.9 µM)	> 50 µg/mL	12.5 µg/mL (≈ 47.8 µM)	6.25 µg/mL (≈ 23.9 µM)	25 µg/mL (≈ 95.5 µM)	70.8	3.12 µg/mL (≈ 11.9 µM)					
O=c1c2ccccc2sn1-c1ccccc1F	12.5 µg/mL (≈ 51 µM)	> 50 µg/mL	> 2000 nM	12.5 µg/mL (≈ 51 µM)		12.5 µg/mL (≈ 51 µM)	> 50 µg/mL	12.5 µg/mL (≈ 51 µM)	12.5 µg/mL (≈ 51 µM)	12.5 µg/mL (≈ 51 µM)	> 50 µg/mL	12.5 µg/mL (≈ 51 µM)	25 µg/mL (≈ 102 µM)	25 µg/mL (≈ 102 µM)		6.25 µg/mL (≈ 25.5 µM)					
O=c1c2ccccc2sn1-c1ccccc1	0.8 µg/mL (≈ 3.52 µM)	> 50 µg/mL	740 nM	3.02 µg/mL (≈ 13.3 µM)	19400 nM		> 50 µg/mL	1.7 µg/mL (≈ 7.48 µM)	1.21 µg/mL (≈ 5.32 µM)	2.1 µg/mL (≈ 9.24 µM)	> 50 µg/mL	0.8 µg/mL (≈ 3.52 µM)	1.6 µg/mL (≈ 7.04 µM)	6.4 µg/mL (≈ 28.2 µM)	26.3	0.77 µg/mL (≈ 3.39 µM)	0.7 µg/mL (≈ 3.08 µM)	> 50 µg/mL	2.9 µg/mL (≈ 12.8 µM)	> 50 µg/mL	IC50 [8]: 0.6 µg/mL (≈ 2.64 µM); IC50 [9]: 0.9 µg/mL (≈ 3.96 µM); IC50 [10]: 1.6 µg/mL (≈ 7.04 µM); IC50 [11]: > 50 µg/mL; IC50 [12]: 0.7 µg/mL (≈ 3.08 µM); IC50 [13]: 1.1 µg/mL (≈ 4.84 µM); IC50 [14]: 6.1 µg/mL (≈ 26.8 µM)
O=c1c2ccccc2sn1-c1cccc2ccccc12	12.5 µg/mL (≈ 45.1 µM)	> 50 µg/mL	2640 nM	25 µg/mL (≈ 90.1 µM)	90800 nM	6.25 µg/mL (≈ 22.5 µM)	> 50 µg/mL	12.5 µg/mL (≈ 45.1 µM)	25 µg/mL (≈ 90.1 µM)	6.25 µg/mL (≈ 22.5 µM)	> 50 µg/mL	25 µg/mL (≈ 90.1 µM)	3.12 µg/mL (≈ 11.2 µM)	50 µg/mL (≈ 180 µM)	34.4	3.12 µg/mL (≈ 11.2 µM)					
COc1ccc(-n2sc3ccccc3c2=O)cc1	> 50 µg/mL	> 50 µg/mL	> 2000 nM	3.5 µg/mL (≈ 13.6 µM)	32600 nM		> 50 µg/mL	0.8 µg/mL (≈ 3.11 µM)	1.1 µg/mL (≈ 4.27 µM)	1.9 µg/mL (≈ 7.38 µM)	> 50 µg/mL	0.7 µg/mL (≈ 2.72 µM)	1.6 µg/mL (≈ 6.22 µM)	11 µg/mL (≈ 42.7 µM)		0.73 µg/mL (≈ 2.84 µM)	> 50 µg/mL	> 50 µg/mL	2.4 µg/mL (≈ 9.33 µM)	> 50 µg/mL	IC50 [8]: 0.4 µg/mL (≈ 1.55 µM); IC50 [9]: 0.9 µg/mL (≈ 3.5 µM); IC50 [10]: 1.2 µg/mL (≈ 4.66 µM); IC50 [11]: > 50 µg/mL; IC50 [12]: 0.6 µg/mL (≈ 2.33 µM); IC50 [13]: 1.5 µg/mL (≈ 5.83 µM); IC50 [14]: 6.9 µg/mL (≈ 26.8 µM)
O=c1c2ccccc2sn1-c1cccc(Cl)c1	12.5 µg/mL (≈ 47.8 µM)	> 50 µg/mL	> 2000 nM	25 µg/mL (≈ 95.5 µM)		6.25 µg/mL (≈ 23.9 µM)	> 50 µg/mL	12.5 µg/mL (≈ 47.8 µM)	12.5 µg/mL (≈ 47.8 µM)	6.25 µg/mL (≈ 23.9 µM)	> 50 µg/mL	25 µg/mL (≈ 95.5 µM)	6.25 µg/mL (≈ 23.9 µM)	25 µg/mL (≈ 95.5 µM)		3.12 µg/mL (≈ 11.9 µM)					
COc1ccccc1-n1sc2ccccc2c1=O	2.6 µg/mL (≈ 10.1 µM)	> 50 µg/mL	> 2000 nM	7.2 µg/mL (≈ 28 µM)	24500 nM		> 50 µg/mL	4 µg/mL (≈ 15.5 µM)	3.8 µg/mL (≈ 14.8 µM)	2.4 µg/mL (≈ 9.33 µM)	> 50 µg/mL	3.2 µg/mL (≈ 12.4 µM)	2 µg/mL (≈ 7.77 µM)	> 50 µg/mL		1.07 µg/mL (≈ 4.16 µM)	0.7 µg/mL (≈ 2.72 µM)	> 50 µg/mL	2.9 µg/mL (≈ 11.3 µM)	> 50 µg/mL	IC50 [8]: 0.6 µg/mL (≈ 2.33 µM); IC50 [9]: 0.9 µg/mL (≈ 3.5 µM); IC50 [10]: 1.6 µg/mL (≈ 6.22 µM); IC50 [11]: > 50 µg/mL; IC50 [12]: 0.7 µg/mL (≈ 2.72 µM); IC50 [13]: 1 µg/mL (≈ 3.89 µM); IC50 [14]: > 50 µg/mL
O=c1c2ccccc2sn1-c1cccc(C(F)(F)F)c1	12.5 µg/mL (≈ 42.3 µM)	> 50 µg/mL	> 2000 nM	25 µg/mL (≈ 84.7 µM)		6.25 µg/mL (≈ 21.2 µM)	> 50 µg/mL	12.5 µg/mL (≈ 42.3 µM)	12.5 µg/mL (≈ 42.3 µM)	6.25 µg/mL (≈ 21.2 µM)	> 50 µg/mL	25 µg/mL (≈ 84.7 µM)	6.25 µg/mL (≈ 21.2 µM)	25 µg/mL (≈ 84.7 µM)		6.25 µg/mL (≈ 21.2 µM)					
